Screens deposited in PubChem BioAssay by several laboratories.
An excerpt weighted towards active compounds, which were near 5.6% of everything screened.
UPR XBP1 act: activators of adaptive XBP1 UPR arm, primary screen, cell-based, CHO-XBP1 luciferase reporter, luminescence, uHTS | hit rate 0.33% among 330,000 | AID 463104, 2010 | activation, % at 20 µM | IRE1-XBP1 UPR activation; percent of tunicamycin response, DMSO as zero;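 active = versus positive control, 20 µM dose yields 30% or more activation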;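 note: 100% = tunicamycin at 10 µg/mL and 0% = DMSO only wells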
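incubation = overnight seeding at 37 °C, 6 h compound treatment at 37 °C | assay system = CHO-XBP1 cells stably carrying IRE1-XBP1-driven luciferase reporter | input = 1000 cells per well | detection = luciferase luminescence | dosing = single point, 20 µM final compound, 1% DMSO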
MPTP block: mitochondrial permeability transition pore inhibitors, primary screen, biochemical, isolated mouse mitochondria, absorbance | hit rate 1.4% among 360,000 | AID 602449, 2012 | inhibition, % at 10 µM | Ca2+ swelling absorbance, 30 min;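 active = inhibition of 50% or more, scaled per plate between neutral and stimulator controls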;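 note: 0% = DMSO wells given calcium and 100% = 1 mM EGTA wells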
aDG glyco act: activators of alpha-DG glycosylation, primary screen, uHTS, Pro5-aDG cells, AlphaScreen; alpha-DG glycosylation AlphaScreen (IIH6); 0% Pro5, 100% B10-LARGE cell signal; activation, % at 10 µM; hit rate 0.22% among 360,000; AID 624168, 2012;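 active = activation of at least 8% versus controls, or a plate z-score of at least 8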;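 note: Pro5 are CHO cells carrying HIG-tagged alpha-DG that lacks glycosylation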
NR3A LBD binder: binders of NR3A ligand-binding domain, primary screen, biophysical, differential scanning fluorimetry, uHTS. Glutamate receptor ionotropic, NMDA 3A (GRIN3A) ligand-binding domain. NR3A LBD differential scanning fluorimetry, Tm shift; 0% = protein alone, 100% = glycine-bound protein. Tm shift relative to glycine control, % at 25 µM. hit rate 2.5% among 340,000. AID 1259313, 2017;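 active = melting temperature shift of at least 10% of the positive control shift, at one fixed dose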
CHOP inhibitor: inhibitors of CHOP promoter induction, primary screen, cell-based, unfolded protein response, luciferase reporter | inhibition, % at 10 µM | hit rate 3.8% among 220,000 | CHO-K1 CHOP-promoter luciferase, tunicamycin-induced, 15-18 h | AID 2732, 2010;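 active = compounds that reduced the stress-induced luciferase reporter signal by more than about 70% of percent inhibition, limit read from the data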;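 note: 0% = tunicamycin plus vehicle and 100% = wells without tunicamycin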
CHOP UPR activ: activators of apoptotic CHOP UPR arm, primary screen, cell-based, CHO-CHOP luciferase reporter, luminescence, uHTS; UPR activation; percent of tunicamycin response over DMSO baseline; activation, % at 10 µM; hit rate 0.34% among 330,000; AID 449763, 2010;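 active = at 10 µM dose, activation of 40% or more, normalized to positive control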;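 note: 100% = tunicamycin at 10 µg/mL and 0% = DMSO alone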
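Assay system: CHO-CHOP cells, stable luciferase reporter of PERK-eIF2a-CHOP signalling / Buffer or medium: F12 plus 10% serum / Compound dosing: one dose, 10 µM in 0.5% DMSO / Times: 6 h compound treatment, 37 °C / Technique: luciferase luminescence / Read-out: % reporter activation, DMSO baseline versus tunicamycin full activation / Benchmarks: tunicamycin and DMSO controls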
CHOP inh conf: retest of CHOP induction inhibitors, confirmation, cell-based; shares compounds with CHOP inhibitor; CHO-CHOP promoter luciferase reporter, tunicamycin-induced, luminescence; inhibition, % at 10 µM; hit rate 45% among 2,100;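 active = mean of three repeat readings of reporter signal inhibition above a set limit, cut at about 70% in these data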;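 note: 0% = tunicamycin plus vehicle and 100% = wells lacking tunicamycin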
* hit, by the source's call; . = not tested or not shown.

SMILES	UPR XBP1 act	MPTP block	aDG glyco act	NR3A LBD binder	CHOP inhibitor	CHOP UPR activ	CHOP inh conf
COc1ccc(OC)c(CCNC(=O)Cn2sc3nc(C)cc(C)c3c2=O)c1	-4	.	.	.	98*	6	-2
Cc1nc2c(sc(=S)n2Cc2ccco2)c(=O)n1CC(=O)Nc1cc(F)ccc1F	-3	2	0	6	.	8	.
O=C(Cn1c(C(F)(F)F)nc2ccccc21)N=Nc1c(O)[nH]c2ccc(Br)cc12	21	21	0	10*	106*	0	116*
CCOC(=O)[C@]12CCC=C1N(CCC1=CCCCC1)C(=O)[C@H](CC(=O)N1CCN(C(=O)c3ccco3)CC1)C2	.	0	0	.	.	.	.
Cc1ccc(CNCc2cc3c(C(C)(C)C)nn(-c4ccccc4)c3[nH]c2=O)cc1	8	5	0	-4	108*	1	71*
Cn1c(NCc2ccccc2)nc2cc(-c3ccccc3)sc2c1=O	.	1	0	.	.	.	.
O=C(N/N=C/c1ccc2c(c1)OCO2)c1cccc(NC(=O)c2ccccc2Cl)c1	0	0	0	-10	.	5	.
Cc1cc(C(=O)N/N=C/c2ccc(-c3cccc(Cl)c3Cl)o2)n[nH]1	6	7	0	13*	101*	2	73*
Cc1ccc(C(=O)COC(=O)c2cc(=O)[nH]c3ccccc23)cc1C	0	-1	0	1	102*	3	15
Cc1cccc(/C=C/C(=O)c2cc(Br)ccc(=O)c2O)c1	-5	-19	0	-1	102*	1	100*
O=C(NCCCc1ccc(F)cc1)C1CCC(=O)N(CCN2CCOCC2)C1 (stereo not given)	-3	1	0	3	.	0	.
CCOC(=O)c1cccc(NC(=O)CSc2nnc(COc3ccccc3C)o2)c1	0	8	0	-4	108*	-1	12
O=C(Nc1c(C(=O)O)[nH]c2ccccc12)c1cccc(C(F)(F)F)c1	-1	2	0	3	8	-1	.
CCCOc1ccc2ccccc2c1/C=C1\SC(=O)NC1=O	2	5	0	-8	.	1	.
O=[N+]([O-])c1ccc(N2CCN(c3ccccc3O)CC2)c(Cl)c1	-1	11	1	-2	96*	0	17
O=C(O)C[C@H]1c2ccc(C(F)(F)F)cc2S(=O)(=O)N1Cc1ccccc1	-3	0	0	1	.	-3	.
O=[N+]([O-])c1ccccc1S(=O)(=O)Nc1nc2ccccc2s1	-4	1	0	-14	.	-1	.
COc1ccccc1NS(=O)(=O)c1ccc(C)c(C(=O)NCC2(N(C)C)CCCCC2)c1	-2	0	0	0	.	-1	.
OC(CNCC(c1ccc(Cl)cc1Cl)c1c[nH]c2ccccc12)c1ccccc1 (stereo not given)	5	11	-1	24*	107*	9	125*
CCCCCOC(=O)Nc1ccc(S(=O)(=O)Nc2cccc([N+](=O)[O-])c2)cc1	0	10	0	28*	109*	2	27
N/C(=N\c1nc(CSc2nc3ccccc3s2)cc(=O)[nH]1)Nc1ccc(F)cc1	19	12	0	0	99*	2	18
Cc1cc(C)c(C)c(OCc2nc(-c3cccnc3)no2)c1	-3	7	0	2	97*	-1	35
CCCc1c(C(=O)Nc2ccc(F)cc2F)cnn1-c1ccccc1	2	2	0	-1	29	4	.
COc1ccc2nc(-c3ccccc3)nc(SC)c2c1	.	1	0	-2	.	.	.
CC(C)c1cccc(-c2ccc3c(c2)S(=O)(=O)c2cccc(C(=O)NCc4ccco4)c2C3=O)c1	5	1	0	-4	.	5	.
